Assay results: ChEMBL document CHEMBL3525942, “Disposition and metabolism of [14C]SB-649868, an orexin 1 and 2 receptor antagonist, in humans” (Drug Metab Dispos, 2011)
Blank lines part the entries; values can stand above or below the molecule they belong to.

Experiments:
[1] = Drug level in human urine treated with [14C]SB-649868 at 30 mg, po single dose after 0 to 72 hrs by HPLC-MSn analysis; settings: in vivo, 0-72 h
[2] = Drug level in human feces treated with [14C]SB-649868 at 30 mg, po single dose by HPLC-MSn analysis; settings: in vivo
[3] = Drug excretion in human urine at 30 mg, po single dose measured at 0 to 192 hrs; format: ADME, organism-based; parameters: dosed compound name [14C]SB-649868; settings: in vivo
Procedure, shortened: (§1)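 After one oral 30 mg [14C] dose in eight healthy men, urine was collected at 0–6, 6–12 and 12–24 h, then every 24 h to 216 h. Feces were collected every 24 h to 216 h and homogenized 1:1 with water. Radioactivity was counted by LSC in triplicate aliquots. Results given as cumulative % of dose, mean (S.D.).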

[4] = Drug excretion in human urine at 30 mg, po single dose measured at 0 to 144 hrs; format: ADME, organism-based; parameters: dosed compound name [14C]SB-649868; settings: in vivo
Procedure, shortened: as §1

[5] = Drug excretion in human urine at 30 mg, po single dose measured at 0 to 216 hrs; format: ADME, organism-based; parameters: dosed compound name [14C]SB-649868; settings: in vivo
Procedure, shortened: as §1

[6] = test system: Homo sapiens; experiment: Total drug excretion in human at 30 mg, po single dose measured at 0 to 120 hrs; format: ADME, organism-based; parameters: dosed compound name [14C]SB-649868; settings: in vivo
Procedure, shortened: as §1

[7] = test system: Homo sapiens; experiment: Total drug excretion in human at 30 mg, po single dose measured at 0 to 96 hrs; format: ADME, organism-based; parameters: dosed compound name [14C]SB-649868; settings: in vivo
Procedure, shortened: (§2)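 Healthy male volunteers (n=8) given single oral 30 mg (approx. 70 µCi) [14C]-labelled dose in a capsule with 160 ml water. Urine collected pre-dose, 0–6, 6–12, 12–24 h, then 24 h intervals to 216 h; feces at 24 h intervals to 216 h, homogenized 1:1 with water. Triplicate aliquots counted by LSC with quench correction and background subtraction; cumulative excretion expressed as % of dose.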

[8] = Drug excretion in human feces at 30 mg, po single dose measured at 0 to 48 hrs; format: ADME, organism-based; parameters: dosed compound name [14C]SB-649868; settings: in vivo
Procedure, shortened: as §1

[9] = test system: Homo sapiens; experiment: AUC (0 to infinity) in human plasma assessed as total radioactivity at 30 mg, po single dose; format: ADME, organism-based; parameters: dosed compound name [14C]SB-649868; settings: in vivo
Procedure, shortened: (§3)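 Eight healthy men given one oral capsule of [14C] drug, 30 mg (approx. 70 µCi), with 160 ml water. Blood in K-EDTA tubes from pre-dose to 96 h, chilled and spun at 4°C. Plasma read by LSC in triplicate 0.25 ml aliquots, quench-corrected and background-subtracted. Noncompartmental analysis: Cmax and tmax read from the data, t1/2 = ln2/λz, AUC by linear-up/log-down trapezoids. Geometric means.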

[10] = test system: Homo sapiens; experiment: AUC (0 to t) in human plasma assessed as total radioactivity at 30 mg, po single dose; format: ADME, organism-based; parameters: dosed compound name [14C]SB-649868; settings: in vivo
Procedure, shortened: as §3

[11] = Drug excretion in human feces at 30 mg, po single dose measured at 0 to 216 hrs; format: ADME, organism-based; parameters: dosed compound name [14C]SB-649868; settings: in vivo
Procedure, shortened: as §1

[12] = test system: Homo sapiens; experiment: Total drug excretion in human at 30 mg, po single dose measured at 0 to 48 hrs; format: ADME, organism-based; parameters: dosed compound name [14C]SB-649868; settings: in vivo
Procedure, shortened: as §1

[13] = Drug excretion in human feces at 30 mg, po single dose measured at 0 to 24 hrs; format: ADME, organism-based; parameters: dosed compound name [14C]SB-649868; settings: in vivo
Procedure, shortened: as §1

[14] = Drug excretion in human urine at 30 mg, po single dose measured at 0 to 12 hrs; format: ADME, organism-based; parameters: dosed compound name [14C]SB-649868; settings: in vivo
Procedure, shortened: as §1

[15] = Drug excretion in human urine at 30 mg, po single dose measured at 0 to 72 hrs; format: ADME, organism-based; parameters: dosed compound name [14C]SB-649868; settings: in vivo
Procedure, shortened: as §1

[16] = Drug excretion in human feces at 30 mg, po single dose measured at 0 to 192 hrs; format: ADME, organism-based; parameters: dosed compound name [14C]SB-649868; settings: in vivo
Procedure, shortened: as §1

[17] = test system: Homo sapiens; experiment: Apparent half life in human plasma assessed as total radioactivity at 30 mg, po single dose; format: ADME, organism-based; parameters: dosed compound name [14C]SB-649868; settings: in vivo
Procedure, shortened: as §3

[18] = test system: Homo sapiens; experiment: Total drug excretion in human at 30 mg, po single dose measured at 0 to 72 hrs; format: ADME, organism-based; parameters: dosed compound name [14C]SB-649868; settings: in vivo
Procedure, shortened: as §2

[19] = test system: Homo sapiens; experiment: Total drug excretion in human at 30 mg, po single dose measured at 0 to 6 hrs; format: ADME, organism-based; parameters: dosed compound name [14C]SB-649868; settings: in vivo
Procedure, shortened: as §2

[20] = Drug excretion in human urine at 30 mg, po single dose measured at 0 to 24 hrs; format: ADME, organism-based; parameters: dosed compound name [14C]SB-649868; settings: in vivo
Procedure, shortened: as §1

[21] = Drug excretion in human feces at 30 mg, po single dose measured at 0 to 168 hrs; format: ADME, organism-based; parameters: dosed compound name [14C]SB-649868; settings: in vivo
Procedure, shortened: as §1

[22] = test system: Homo sapiens; experiment: Tmax in human plasma assessed as total radioactivity at 30 mg, po single dose; format: ADME, organism-based; parameters: dosed compound name [14C]SB-649868; settings: in vivo
Procedure, shortened: as §3

[23] = test system: Homo sapiens; experiment: Total drug excretion in human at 30 mg, po single dose measured at 0 to 144 hrs; format: ADME, organism-based; parameters: dosed compound name [14C]SB-649868; settings: in vivo
Procedure, shortened: as §1

[24] = Drug excretion in human feces at 30 mg, po single dose measured at 0 to 96 hrs; format: ADME, organism-based; parameters: dosed compound name [14C]SB-649868; settings: in vivo
Procedure, shortened: as §1

[25] = Drug excretion in human feces at 30 mg, po single dose measured at 0 to 72 hrs; format: ADME, organism-based; parameters: dosed compound name [14C]SB-649868; settings: in vivo
Procedure, shortened: as §1

[26] = test system: Homo sapiens; experiment: Cmax in human plasma assessed as total radioactivity at 30 mg, po single dose; format: ADME, organism-based; parameters: dosed compound name [14C]SB-649868; settings: in vivo
Procedure, shortened: as §3

[27] = test system: Homo sapiens; experiment: Total drug excretion in human at 30 mg, po single dose measured at 0 to 192 hrs; format: ADME, organism-based; parameters: dosed compound name [14C]SB-649868; settings: in vivo
Procedure, shortened: as §1

[28] = Drug excretion in human feces at 30 mg, po single dose measured at 0 to 144 hrs; format: ADME, organism-based; parameters: dosed compound name [14C]SB-649868; settings: in vivo
Procedure, shortened: as §1

[29] = Drug excretion in human urine at 30 mg, po single dose measured at 0 to 6 hrs; format: ADME, organism-based; parameters: dosed compound name [14C]SB-649868; settings: in vivo
Procedure, shortened: as §1

[30] = test system: Homo sapiens; experiment: Total drug excretion in human at 30 mg, po single dose measured at 0 to 168 hrs; format: ADME, organism-based; parameters: dosed compound name [14C]SB-649868; settings: in vivo
Procedure, shortened: as §1

[31] = Drug excretion in human urine at 30 mg, po single dose measured at 0 to 96 hrs; format: ADME, organism-based; parameters: dosed compound name [14C]SB-649868; settings: in vivo
Procedure, shortened: as §1

[32] = Drug excretion in human urine at 30 mg, po single dose measured at 0 to 168 hrs; format: ADME, organism-based; parameters: dosed compound name [14C]SB-649868; settings: in vivo
Procedure, shortened: as §1

[33] = test system: Homo sapiens; experiment: Total drug excretion in human at 30 mg, po single dose measured at 0 to 12 hrs; format: ADME, organism-based; parameters: dosed compound name [14C]SB-649868; settings: in vivo
Procedure, shortened: as §1

[34] = test system: Homo sapiens; experiment: Total drug excretion in human at 30 mg, po single dose measured at 0 to 24 hrs; format: ADME, organism-based; parameters: dosed compound name [14C]SB-649868; settings: in vivo
Procedure, shortened: as §1

[35] = test system: Homo sapiens; experiment: Total drug excretion in human at 30 mg, po single dose measured at 0 to 216 hrs; format: ADME, organism-based; parameters: dosed compound name [14C]SB-649868; settings: in vivo
Procedure, shortened: as §1

[36] = Drug excretion in human urine at 30 mg, po single dose measured at 0 to 48 hrs; format: ADME, organism-based; parameters: dosed compound name [14C]SB-649868; settings: in vivo
Procedure, shortened: as §1

[37] = Drug excretion in human feces at 30 mg, po single dose measured at 0 to 120 hrs; format: ADME, organism-based; parameters: dosed compound name [14C]SB-649868; settings: in vivo
Procedure, shortened: as §1

[38] = Drug excretion in human urine at 30 mg, po single dose measured at 0 to 120 hrs; format: ADME, organism-based; parameters: dosed compound name [14C]SB-649868; settings: in vivo
Procedure, shortened: as §1

Compound recovery [1]: Below quantification limit | Compound recovery [2]: 1.1%
SMILES: Cc1nc(C(=O)N[C@@H](CCCC(=O)O)CNC(=O)c2cccc3occc23)c(-c2ccc(F)cc2)s1

Compound recovery [1]: 0.6%
SMILES: Cc1nc(C(=O)N2CCCC[C@H]2CNC(=O)c2cccc3oc(O)cc23)c(-c2ccc(F)cc2)s1

Compound recovery [1]: Below quantification limit | Compound recovery [2]: 0.7%
SMILES: Cc1nc(C(=O)N2CCCC[C@H]2Cn2ccc3c(O)cccc3c2=O)c(-c2ccc(F)cc2)s1

Radiolabel recovery [3]: 12% | Radiolabel recovery [4]: 11.9% | Radiolabel recovery [5]: 12% | Radiolabel recovery [6]: 87.3% | Radiolabel recovery [7]: 81.2% | Radiolabel recovery [8]: 36.8% | Radiolabel recovery [9]: 37.3 ugequiv.hr/ml | Radiolabel recovery [10]: 31 ugequiv.hr/ml | Radiolabel recovery [11]: 79.1% | Radiolabel recovery [12]: 47.5% | Radiolabel recovery [13]: 1.9% | Radiolabel recovery [14]: 5.9% | Radiolabel recovery [15]: 11.3% | Radiolabel recovery [16]: 78.5% | Radiolabel recovery [17]: 39.3 h | Radiolabel recovery [18]: 71.3% | Radiolabel recovery [19]: 2.3% | Radiolabel recovery [20]: 8.9% | Radiolabel recovery [21]: 77.7% | Radiolabel recovery [22]: 4 h | Radiolabel recovery [23]: 88.7% | Radiolabel recovery [24]: 69.6% | Radiolabel recovery [25]: 60% | Radiolabel recovery [26]: 1.66 ugequiv/ml | Radiolabel recovery [27]: 90.5% | Radiolabel recovery [28]: 76.8% | Radiolabel recovery [29]: 2.3% | Radiolabel recovery [30]: 89.7% | Radiolabel recovery [31]: 11.6% | Radiolabel recovery [32]: 11.9% | Radiolabel recovery [33]: 5.9% | Radiolabel recovery [34]: 10.8% | Radiolabel recovery [35]: 91.1% | Radiolabel recovery [36]: 10.7% | Radiolabel recovery [37]: 75.6% | Radiolabel recovery [38]: 11.7%
SMILES: C[14c]1nc(C(=O)N2CCCC[C@H]2CNC(=O)c2cccc3occc23)c(-c2ccc(F)cc2)s1
